The source of these data is ChEMBL document CHEMBL1135436, “Structure-activity relationships of the melanocortin tetrapeptide Ac-His-DPhe-Arg-Trp-NH(2) at the mouse melanocortin receptors. 1. Modifications at the His position” (J Med Chem, 2002).

In test [1] the target is Melanocortin receptor 4 (Mus musculus, UniProt P56450). Description: In vitro activation of mouse recombinant Melanocortin-4 receptor. The essentials: (§1)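 HEK-293 cells stably expressing the mouse receptor (calcium phosphate transfection, G418 1 mg/mL selection) were transfected with a CRE/β-galactosidase reporter. Lysates were read with ONPG at 37 °C (OD405), normalized to protein (OD595) and forskolin. EC50 came from nonlinear least-squares fitting, duplicate experiments in quadruplet.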

Test [2] concerns the target Melanocortin receptor 5 (Mus musculus, UniProt P41149). Description: In vitro activation of mouse recombinant Melanocortin-5 receptor. The essentials:
as §1

For test [3], the target named is T1, Melanocortin receptor 3 (Mus musculus, UniProt P33033). Description: In vitro activation of mouse recombinant Melanocortin-3 receptor. Put shortly: as §1
Test [4] deals with Melanocyte-stimulating hormone receptor (Mus musculus, UniProt Q01727). Description: In vitro activation of mouse recombinant Melanocortin-1 receptor. The essentials:
as §1

The target of test [5] is T1, Melanocortin receptor 3. Description: Agonist activity of compound in mouse Melanocortin-3 receptor (mMC3R); Slight agonist. It counts as functional. Put shortly: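 HEK-293 cells stably expressing the mouse receptor (calcium phosphate transfection, G418 1 mg/mL selection) were transfected with a CRE/β-galactosidase reporter. At 48 h they were stimulated for 6 h with peptide (10^-4–10^-12 M) or forskolin (10^-4 M) in DMEM with 0.1 mg/mL BSA and 0.1 mM IBMX. Lysates were read with ONPG at 37 °C (OD405), normalized to protein (OD595) and forskolin. EC50 came from nonlinear least-squares fitting, duplicate experiments in quadruplet.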

Each structure is given as a SMILES string. Where a SMILES comes first, the peptide text is derived from it. [ ]: non-standard residue; d: D form. Tic = O=C(O)[C@@H]1Cc2ccccc2CN1; dTic = O=C(O)[C@H]1Cc2ccccc2CN1; 2Thi = N[C@@H](Cc1cccs1)C(=O)O

T1 sequence (P33033 whole entry): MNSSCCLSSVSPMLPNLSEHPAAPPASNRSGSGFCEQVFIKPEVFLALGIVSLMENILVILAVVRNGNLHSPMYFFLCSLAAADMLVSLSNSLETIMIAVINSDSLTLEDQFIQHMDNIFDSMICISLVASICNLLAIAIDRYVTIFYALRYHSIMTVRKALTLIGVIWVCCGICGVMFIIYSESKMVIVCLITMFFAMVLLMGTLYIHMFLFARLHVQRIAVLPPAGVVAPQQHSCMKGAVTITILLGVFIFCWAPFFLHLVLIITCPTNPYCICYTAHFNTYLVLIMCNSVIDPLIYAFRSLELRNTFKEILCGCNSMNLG
Sequence of Melanocortin receptor 4 (P56450 whole entry): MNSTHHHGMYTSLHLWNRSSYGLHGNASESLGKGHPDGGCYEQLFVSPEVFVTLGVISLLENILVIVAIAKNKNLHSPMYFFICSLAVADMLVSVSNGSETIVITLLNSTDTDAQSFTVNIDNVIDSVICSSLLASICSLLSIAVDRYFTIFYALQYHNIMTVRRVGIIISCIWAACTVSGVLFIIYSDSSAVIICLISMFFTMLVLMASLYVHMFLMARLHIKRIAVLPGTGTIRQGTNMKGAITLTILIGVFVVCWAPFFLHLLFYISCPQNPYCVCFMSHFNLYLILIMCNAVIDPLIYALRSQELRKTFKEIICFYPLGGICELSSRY
Sequence of Melanocyte-stimulating hormone receptor (Q01727 whole entry): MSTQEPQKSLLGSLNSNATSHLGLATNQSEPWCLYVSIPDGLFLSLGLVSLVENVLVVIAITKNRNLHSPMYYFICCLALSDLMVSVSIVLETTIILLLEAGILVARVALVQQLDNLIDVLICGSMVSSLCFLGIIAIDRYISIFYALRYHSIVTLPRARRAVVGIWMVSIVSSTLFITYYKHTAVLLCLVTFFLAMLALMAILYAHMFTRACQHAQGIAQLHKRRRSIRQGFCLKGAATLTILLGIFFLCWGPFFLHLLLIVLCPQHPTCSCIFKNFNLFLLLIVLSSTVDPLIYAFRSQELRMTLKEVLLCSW
Sequence of Melanocortin receptor 5 (P41149 whole entry): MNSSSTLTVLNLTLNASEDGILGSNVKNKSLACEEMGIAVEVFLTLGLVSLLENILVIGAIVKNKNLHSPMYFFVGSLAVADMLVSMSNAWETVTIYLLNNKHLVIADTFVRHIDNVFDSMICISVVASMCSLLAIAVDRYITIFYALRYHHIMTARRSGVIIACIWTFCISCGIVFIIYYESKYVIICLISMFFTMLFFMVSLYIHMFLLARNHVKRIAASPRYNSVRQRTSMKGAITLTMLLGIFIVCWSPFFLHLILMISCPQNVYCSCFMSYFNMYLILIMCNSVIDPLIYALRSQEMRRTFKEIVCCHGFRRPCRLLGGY

`CC(=O)N[C@@H](C)C(=O)N[C@H](Cc1ccccc1)C(=O)N[C@@H](CCCN=C(N)N)C(=O)N[C@@H](Cc1c[nH]c2ccccc12)C(N)=O`: the EC50 (in general, the concentration at which the effect is half-maximal) stood at 1000 nM in test [1], 300 nM in test [2], 9000 nM in test [3] and 1800 nM in test [4].
For `CC(=O)N[C@@H](Cc1cccnc1)C(=O)N[C@H](Cc1ccccc1)C(=O)N[C@@H](CCCN=C(N)N)C(=O)N[C@@H](Cc1c[nH]c2ccccc12)C(N)=O`, the EC50 result was “Partial agonist” in test [5], 887 nM in test [1], 400 nM in test [2] and 1150 nM in test [4].
With `CC(=O)N[C@H](Cc1ccccc1)C(=O)N[C@H](Cc1ccccc1)C(=O)N[C@@H](CCCNC(=N)N)C(=O)N[C@@H](Cc1c[nH]c2ccccc12)C(N)=O`, the EC50 was 2170 nM in test [1], 2980 nM in test [2], above 100000 nM in test [3] and 11500 nM in test [4].
For `CC(=O)N[C@@H](Cc1csc2ccccc12)C(=O)N[C@H](Cc1ccccc1)C(=O)N[C@@H](CCCN=C(N)N)C(=O)N[C@@H](Cc1c[nH]c2ccccc12)C(N)=O`, the EC50 in test [1] turned out to be 211 nM; in test [2] it was 381 nM; in test [3], 19800 nM; in test [4] it was 4400 nM.
For `CC(=O)N1Cc2ccccc2C[C@H]1C(=O)N[C@H](Cc1ccccc1)C(=O)N[C@@H](CCCNC(=N)N)C(=O)N[C@@H](Cc1c[nH]c2ccccc12)C(N)=O` (Ac-[Tic][dF]RW-NH2), in that order: 2900 nM, 369 nM, 11800 nM and 2600 nM.
As to `CC(=O)N[C@@H](Cc1ccncc1)C(=O)N[C@H](Cc1ccccc1)C(=O)N[C@@H](CCCN=C(N)N)C(=O)N[C@@H](Cc1c[nH]c2ccccc12)C(N)=O`, the EC50 in test [1] came out at 128 nM; in test [2], 92.5 nM; in test [3], 2270 nM; in test [4], 176 nM.
On to `CC(=O)N[C@H](Cc1cnc[nH]1)C(=O)N[C@H](Cc1ccccc1)C(=O)N[C@@H](CCCNC(=N)N)C(=O)N[C@@H](Cc1c[nH]c2ccccc12)C(N)=O`, for which the EC50 in test [1] was 506 nM; in test [2], 138 nM.
`CC(=O)N1Cc2ccccc2C[C@@H]1C(=O)N[C@H](Cc1ccccc1)C(=O)N[C@@H](CCCN=C(N)N)C(=O)N[C@@H](Cc1c[nH]c2ccccc12)C(N)=O` (Ac-[dTic][dF]RW-NH2): the EC50 in test [1] was 11700 nM; in test [2], 12000 nM; in test [3] it was above 100000 nM; in test [4] it was 11300 nM.
Turning to `CC(=O)N[C@@H](Cc1ccc2ccccc2c1)C(=O)N[C@H](Cc1ccccc1)C(=O)N[C@@H](CCCN=C(N)N)C(=O)N[C@@H](Cc1c[nH]c2ccccc12)C(N)=O`, the EC50 came to 2900 nM in test [1], 606 nM in test [2], 14700 nM in test [3] and 9500 nM in test [4].
With `CC(=O)N[C@@H](Cc1c[nH]c2ccccc12)C(=O)N[C@H](Cc1ccccc1)C(=O)N[C@@H](CCCN=C(N)N)C(=O)N[C@@H](Cc1c[nH]c2ccccc12)C(N)=O`, the EC50 amounted to 528 nM in test [1], 507 nM in test [2], 10300 nM in test [3] and 5400 nM in test [4].
Turning to `CC(=O)N1CCC[C@H]1C(=O)N[C@H](Cc1ccccc1)C(=O)N[C@@H](CCCN=C(N)N)C(=O)N[C@@H](Cc1c[nH]c2ccccc12)C(N)=O` (Ac-P[dF]RW-NH2), the 50% effective concentration (EC50) amounted to 1500 nM in test [1], 684 nM in test [2], 15000 nM in test [3] and 4250 nM in test [4].
For `CC(=O)N[C@H](Cc1ccc2ccccc2c1)C(=O)N[C@H](Cc1ccccc1)C(=O)N[C@@H](CCCNC(=N)N)C(=O)N[C@@H](Cc1c[nH]c2ccccc12)C(N)=O`, in that order: 1500 nM, 2240 nM, above 100000 nM and 7100 nM.
`CC(=O)NC1(C(=O)N[C@H](Cc2ccccc2)C(=O)N[C@@H](CCCNC(=N)N)C(=O)N[C@@H](Cc2c[nH]c3ccccc23)C(N)=O)CCc2ccccc2C1` (stereo partly specified): the results for the EC50 in test [1], in test [2] and in test [4] were 714 nM, 2400 nM and 7730 nM, respectively.
For the molecule `CC(=O)N[C@@H](Cc1ccccc1)C(=O)N[C@H](Cc1ccccc1)C(=O)N[C@@H](CCCNC(=N)N)C(=O)N[C@@H](Cc1c[nH]c2ccccc12)C(N)=O`, the EC50 in test [1] was 70.6 nM; in test [2], 143 nM; in test [3], 11900 nM; in test [4], 503 nM.
As to `CC(=O)N[C@@H](Cc1cccs1)C(=O)N[C@H](Cc1ccccc1)C(=O)N[C@@H](CCCNC(=N)N)C(=O)N[C@@H](Cc1c[nH]c2ccccc12)C(N)=O` (Ac-[2Thi][dF]RW-NH2), the EC50 in test [1] worked out at 91.2 nM; in test [2], 40.5 nM; in test [3] it was 2950 nM; in test [4], 203 nM.
Taken in the same sequence, the figures for `CC(=O)N[C@H](Cc1c[nH]c2ccccc12)C(=O)N[C@H](Cc1ccccc1)C(=O)N[C@@H](CCCNC(=N)N)C(=O)N[C@@H](Cc1c[nH]c2ccccc12)C(N)=O` were 6200 nM, 1260 nM, above 100000 nM and 6600 nM.
